This note sets out measurements from ChEMBL document CHEMBL1221306, “Synthesis, activity, and pharmacokinetic properties of a series of conformationally-restricted thiourea analogs as novel hepatitis C virus inhibitors” (Bioorg Med Chem, 2010).

One data set has as its system Hepatitis C virus. Put plainly: Antiviral activity against HCV1b infected in human HuH7 cells assessed as inhibition of viral replication after 24 hrs. In kind it is functional, organism-based, Hepacivirus hominis. The conditions noted are these: genotype 1b, Huh-7, 24 h.
The nature of data set [1]: Cytotoxicity against human HuH7 cells after 24 hrs. The format is cell-based, Huh-7.
Data set [2] in a line: Clearance in Sprague-Dawley rat at 5 mg/kg, iv. The format is ADME, organism-based. Further details: dose 5 mg/kg, route intravenous. Particulars: in vivo. Put shortly: (§1)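 Male rats (330–380 g, 9–10 weeks old, n = 3) were given the compound as a solution in DMA/propylene glycol (20:80, v/v), either iv at 5 mg/kg or po at 25 mg/kg. Rats were fasted and had jugular-vein cannulae. Blood was sampled at 0, 2, 5 (iv only) and 15 min, 30 min, and 1, 2, 4, 6, 8 and 24 h. Plasma was assayed by HPLC–MS/MS and analysed non-compartmentally.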

Data set [3] is described as follows: Volume of distribution at steady state in Sprague-Dawley rat at 5 mg/kg, iv. In kind it is ADME, organism-based. On the set-up: dose 5 mg/kg, route intravenous. Particulars: in vivo, read-out: Vdss. The method, boiled down: as §1
A short description of data set [4]: Half life in Sprague-Dawley rat at 5 mg/kg, iv. In kind it is ADME, organism-based. On the set-up: dose 5 mg/kg, route intravenous. Particulars: in vivo. Put shortly: as §1
A short description of data set [5]: AUC in Sprague-Dawley rat at 5 mg/kg, iv. The conditions noted are these: plasma. On the set-up: dose 5 mg/kg, route intravenous. The format is ADME, organism-based. Put shortly: as §1
The nature of data set [6]: Cmax in Sprague-Dawley rat at 25 mg/kg, po. In kind it is ADME, organism-based. On the set-up: dose 25 mg/kg, route oral. Particulars: in vivo. Put shortly:
as §1

Data set [7] in a line: Tmax in Sprague-Dawley rat at 25 mg/kg, po. In kind it is ADME, organism-based. Further details: dose 25 mg/kg, route oral. Particulars: in vivo. Put shortly: as §1
Data set [8] in a line: Half life in Sprague-Dawley rat at 25 mg/kg, po. In kind it is ADME, organism-based. On the set-up: dose 25 mg/kg, route oral. Particulars: in vivo. The method, boiled down:
as §1

The nature of data set [9]: AUC in Sprague-Dawley rat at 25 mg/kg, po. In kind it is ADME, organism-based. On the set-up: dose 25 mg/kg, route oral. The conditions noted are these: plasma. Put shortly:
as §1

Data set [10] in a line: Oral bioavailability in Sprague-Dawley rat at 25 mg/kg. The conditions noted are these: in vivo. In kind it is ADME, organism-based. The method, boiled down:
as §1

What is called EC50 is the concentration giving half of the maximal effect. The CC50 is the concentration giving 50% cytotoxicity. Read a high CC50 as better tolerance by the cells. Turning to `S=C(Nc1ccc2c(c1)Cc1cc(Br)ccc1-2)Nc1cccc2ccccc12`, the EC50 in the data set on Hepatitis C virus was found to be 15.4 µM. Further, the CC50 at 24 h in [1] is greater than 50 µM.
For `S=C(Nc1cccnc1)Nc1ccc2c(c1)Cc1cc(Br)ccc1-2` the same measures were greater than 50 µM and 19.7 µM.
For `NC(=O)Nc1ccc2c(c1)Cc1cc(Br)ccc1-2` the same measures were greater than 50 µM and greater than 50 µM.
Consider `NC(=S)Nc1ccc2c(c1)Cc1cc(NCc3ccccc3)ccc1-2`, for which the EC50 in the data set on Hepatitis C virus was found to be 0.49 µM. This compound returned a CC50 at 24 h in data set [1] greater than 50 µM.
A word on the clearance: it is a measure of how efficiently the substance is removed, as volume per time. Lower therefore signals a low capacity for elimination. Broadly, the half-life is the time needed for the level to fall by half in the phase considered. A lower half-life goes with fast loss. By AUC is commonly meant the area under the concentration-time curve, a measure of exposure. A low value points to low exposure. The term Cmax denotes the highest concentration seen after dosing. Usually Tmax stands for the time at which the peak concentration occurs. As a reminder, the bioavailability is the share of a dose that reaches the circulation, judged against a reference dose that is usually intravenous. High values mean much systemic uptake, low ones little systemic uptake. As to `NC(=S)Nc1ccc2c(c1)Cc1cc(Br)ccc1-2`, the EC50 in the data set on Hepatitis C virus was found to be 0.3 µM. Also, in [1], the CC50 at 24 h was greater than 50 µM. In data set [2], this compound showed a clearance of 17 mL/min/kg. Further, in data set [3], the Vd stood at 2.8 L/kg. Also, the half-life is 2.6 h in [4] and 3.8 h in data set [8]. The AUC in [5] worked out at 4940 ng·h/mL; in data set [9], 294 ng·h/mL. The compound further yielded a Cmax in data set [6] of 106 ng/mL. Besides, the Tmax in [7] is 0.7 h. Also, the bioavailability in data set [10] amounted to 1.2%.
In the case of `NC(=S)Nc1ccc2c(c1)N1CCN=C1S2`, the EC50 in the data set on Hepatitis C virus is greater than 50 µM. In [1], this compound came in with a cytotoxic concentration (CC50) at 24 h greater than 50 µM.
For the compound `S=C(Nc1ccccc1)Nc1ccc2c(c1)Cc1cc(Br)ccc1-2`, the concentration giving a half-maximal response (EC50) with Hepatitis C virus turned out to be 42.8 µM. Besides, half-maximal cytotoxicity in [1] (CC50 at 24 h) was put at 46.2 µM.
`CCn1c2ccccc2c2cc(NC(N)=S)ccc21`: the EC50 with Hepatitis C virus was 7.55 µM. In addition, the cytotoxic concentration (CC50) at 24 h in data set [1] is greater than 50 µM.
For `COc1cc2c(cc1NC(N)=S)oc1ccccc12` the same measures were 5.51 µM and greater than 50 µM.
For `NC(=S)Nc1ccc2c(c1)Cc1ccccc1-2`, the EC50 in the data set on Hepatitis C virus was 2.09 µM. The CC50 at 24 h in data set [1] is greater than 50 µM.
On the same counts, the results for `CCN(CC)c1ccc2c(c1)Cc1cc(NC(N)=S)ccc1-2` are 0.83 µM and greater than 50 µM.
`NC(=S)Nc1ccc2c(c1)C(=O)c1cc(Br)ccc1-2`: in the data set with Hepatitis C virus, the EC50 worked out at 0.57 µM. In [1], this compound yielded a CC50 at 24 h greater than 50 µM. This compound also registered a clearance in data set [2] of 127 mL/min/kg. Moreover, the Vd in [3] stood at 2 L/kg. In addition, the half-life in data set [4] was 1.4 h; in data set [8], 1.7 h. The area under the curve (AUC) was determined as 655 ng·h/mL in data set [5] and 43 ng·h/mL in data set [9]. In addition, the Cmax in [6] turned out to be 65.3 ng/mL. The Tmax in [7] turned out to be 0.25 h. This compound gave a bioavailability in data set [10] of 1.3%.
`CNC(=S)Nc1ccc2c(c1)Cc1cc(Br)ccc1-2`: in the data set with Hepatitis C virus, the 50% effective concentration (EC50) was greater than 50 µM. In [1], this compound showed a CC50 at 24 h greater than 50 µM.
`NC(=S)Nc1ccc2c(c1)Cc1cc(N(Cc3ccccc3)Cc3ccccc3)ccc1-2`: the EC50 with Hepatitis C virus turned out to be 0.39 µM. For the same compound, half-maximal cytotoxicity in [1] (CC50 at 24 h) was put at 35.6 µM.
As for `NC(=S)Nc1ccc2c(c1)Cc1cc(N)ccc1-2`, the EC50 in the data set with Hepatitis C virus was greater than 50 µM. Besides, the half-maximal cytotoxic concentration (CC50) at 24 h in data set [1] was greater than 50 µM.
For the compound `NC(=S)Nc1ccc2c(c1)-c1ccccc1C2=O`, in the data set on Hepatitis C virus, the EC50 amounted to 21 µM. Moreover, in [1], the CC50 at 24 h was greater than 50 µM.
On the same counts, the results for `CCCN(CCC)c1ccc2c(c1)Cc1cc(NC(N)=S)ccc1-2` are 0.44 µM and 19.5 µM.
On the same counts, the results for `CCCCNc1ccc2c(c1)Cc1cc(NC(N)=S)ccc1-2` are 0.38 µM and greater than 50 µM.
On the same counts, the results for `CCCCN(CCCC)c1ccc2c(c1)Cc1cc(NC(N)=S)ccc1-2` are 0.72 µM and 40.7 µM.
Take `NC(=S)Nc1ccc2[nH]ncc2c1`: in the data set on Hepatitis C virus, the half-maximal effective concentration (EC50) was greater than 50 µM. In data set [1], this compound showed a CC50 at 24 h greater than 50 µM.
On to `NC(=S)Nc1ccc2cn[nH]c2c1`, for which the concentration giving a half-maximal response (EC50) with Hepatitis C virus is greater than 50 µM. The cytotoxic concentration (CC50) at 24 h in data set [1] was greater than 50 µM.
In the case of `S=C(NCc1ccccc1)Nc1ccc2c(c1)Cc1cc(Br)ccc1-2`, in the data set on Hepatitis C virus, the EC50 is greater than 50 µM. This compound also displayed a CC50 at 24 h in [1] greater than 50 µM.
As for `S=C(Nc1ccc(N2CCOCC2)cc1)Nc1ccc2c(c1)Cc1cc(Br)ccc1-2`, in the data set with Hepatitis C virus, the concentration giving a half-maximal response (EC50) amounted to 34.1 µM. In [1], this compound gave a CC50 at 24 h of 18.1 µM.
Consider `CCNC(=S)Nc1ccc2c(c1)Cc1cc(Br)ccc1-2`, for which the 50% effective concentration (EC50) in the data set with Hepatitis C virus is greater than 50 µM. The CC50 at 24 h in data set [1] was greater than 50 µM.
For the compound `CCCNc1ccc2c(c1)Cc1cc(NC(N)=S)ccc1-2`, in the data set with Hepatitis C virus, the EC50 worked out at 0.42 µM. Also, the CC50 at 24 h in data set [1] is greater than 50 µM.
On the same counts, the results for `NC(=S)Nc1ccc2oc(=O)c3ccccc3c2c1` are greater than 50 µM and greater than 50 µM.
`NC(=S)Nc1cccc(Oc2ccccc2)c1` registered a 50% cytotoxic concentration (CC50) at 24 h in [1] greater than 50 µM.
With `CN(C)c1ccc2c(c1)Cc1cc(NC(N)=S)ccc1-2`, the EC50 with Hepatitis C virus stood at 1.11 µM. In data set [1], the CC50 at 24 h was greater than 50 µM.
As for `NC(=S)Nc1ccc2nn[nH]c2c1`, in the data set on Hepatitis C virus, the EC50 is greater than 50 µM. The compound also yielded a CC50 at 24 h in data set [1] greater than 50 µM.
